For assay [1], the system named is Canis familiaris. Nature of the assay: Positive inotropic effect (increased myocardial contractility) in chronically instrumented conscious dogs at 0.1 mg/kg oral administration for 6 hours.
For assay [2], the system named is Canis familiaris. The assay can be described thus: Positive inotropic effect (increase in heart rate) in chronically instrumented conscious dogs at 0.1 mg/kg oral administration for 6 hours.
The test system of assay [3] is Canis familiaris. The assay can be described thus: Positive inotropic effect (reduced mean aortic blood pressure) in anesthetized dogs at 0.001-1.0 mg/kg intravenous administration. The class given is functional, Canis lupus familiaris, Artery. The essentials: (§1)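 Anesthetized dogs were given increasing intravenous half-log doses within 0.001–1.0 mg/kg. Heart rate, aortic blood pressure and dP/dtmax were recorded simultaneously. Changes are expressed as percent of control, with mean ± error at each dose.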

Assay [4] relates to Canis familiaris. Nature of the assay: Positive inotropic effect (increased myocardial contractility) in anesthetized dogs at 0.001-0.10 mg/kg intravenous administration, range 10.5-148.5.
Assay [5] deals with Canis familiaris. Nature of the assay: Positive inotropic effect (increase in heart rate) in anesthetized dogs at 0.001-1.0 mg/kg intravenous administration, range is 2.5-43.8. In kind it is functional, Canis lupus familiaris. The method in brief: as §1
Assay [6] has as its system Canis familiaris. Nature of the assay: Positive inotropic activity in anesthetized dogs. To be noted: Canis lupus familiaris. The class given is functional. The method in brief:
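Anesthetized dogs received increasing intravenous half-log doses across 0.001–1.0 mg/kg. dP/dtmax was recorded while heart rate and aortic pressure were monitored. ED50 was taken from the linear part of each animal's dose–response curve by least squares, then averaged as mean and SEM.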

The test system of assay [7] is Canis familiaris. Nature of the assay: Positive inotropic effect (increased myocardial contractility) in anesthetized dogs at 0.01-1.0 mg/kg intravenous administration, range 10.2-146.7.
Assay [8] concerns Canis familiaris. The assay can be described thus: Positive inotropic effect (reduced mean aortic blood pressure) in anesthetized dogs at 0.001-1.0 mg/kg intravenous administration, range 0.7-22.4. In kind it is functional, Canis lupus familiaris, Artery. The method in brief:
as §1

Assay [9] deals with Canis familiaris. Nature of the assay: Positive inotropic effect (increased myocardial contractility) in chronically instrumented conscious dogs at 1.0 mg/kg oral administration for 6 hours. The class given is functional, Canis lupus familiaris.
The subject of assay [10] is Canis familiaris. The assay can be described thus: Positive inotropic effect (increase in heart rate) in anesthetized dogs at 0.001-1.0 mg/kg intravenous administration, range is 1.2-33.8. The class given is functional, Canis lupus familiaris. The method in brief: as §1
In assay [11] the test system is Canis familiaris. The assay can be described thus: Positive inotropic effect (increase in heart rate) in chronically instrumented conscious dogs at 1.0 mg/kg oral administration for 6 hours. The class given is functional, Canis lupus familiaris.
The species named for another assay is Bos taurus. The assay can be described thus: Percent inhibition of crude bovine cardiac phosphodiesterase at 190 uM.

Values joined by “and” are separate entries in the source; they are usually repeats but may differ in a detail not shown here. Equal values may be shown once.

`CC1CC(O)=NN=C1c1ccc(-n2ccnc2)cc1` (configuration not stated) [CI-930]: the dP/dt max came to 50.2 in the assay on Canis familiaris [1] and 10.5 in the assay with Canis familiaris [4]. Also, the Heart rate in the assay on Canis familiaris [2] came to 41.6; in the assay on Canis familiaris [5], 2.5. In addition, the Blood pressure in the assay with Canis familiaris [3] is 19 and 7.4. This compound also showed an ED50 with Canis familiaris [6] of 0.013 mg/kg.
Consider `CSc1ccc(C(=O)c2[nH]c(=O)[nH]c2C)cc1` [ENOXIMONE], for which, in the assay with Canis familiaris [6], the ED50 stood at 0.283 mg/kg.
Consider `O=C1CCC(c2ccc(-n3ccnc3)cc2)=NN1` [IMAZODAN], for which the dP/dt max with Canis familiaris [7] worked out at 10.2; in the assay on Canis familiaris [9], 42.6. In the assay on Canis familiaris [8], the Blood pressure amounted to 0.7. Besides, the Heart rate with Canis familiaris [10] came to 0; with Canis familiaris [11], 48.1. For the same compound, the inhibition in the assay filed under Bos taurus was found to be 50%. In addition, the ED50 in the assay on Canis familiaris [6] worked out at 0.045 mg/kg.
Regarding `Nc1cc(-c2ccncc2)c[nH]c1=O` [INAMRINONE], the ED50 in the assay on Canis familiaris [6] amounted to 0.389 mg/kg.
`Cc1[nH]c(=O)c(C#N)cc1-c1ccncc1` [MILRINONE]: the 50% effect level in the assay with Canis familiaris [6] (ED50) was put at a dose of 0.037 mg/kg.
`COc1cc([S+](C)[O-])ccc1-c1nc2cccnc2[nH]1` (configuration not stated) [SULMAZOLE] yielded an ED50 in the assay on Canis familiaris [6] of 0.435 mg/kg.

Source of the values: ChEMBL document CHEMBL1122742, “Cardiotonic agents. 1. 4,5-Dihydro-6-[4-(1H-imidazol-1-yl)phenyl]-3 (2H)-pyridazinones: novel positive inotropic agents for the treatment of congestive heart failure” (J Med Chem, 1984).
